Results on 26 compounds are retold here after ChEMBL document CHEMBL2417530, “Coumarin derivatives protect against ischemic brain injury in rats” (Eur J Med Chem, 2013).

Data set [1] relates to Rattus norvegicus. The data set can be described thus: In vivo neuroprotective activity in Sprague-Dawley rat transient middle cerebral artery occlusion model assessed as reduction of brain-water content at 6 mg/kg, iv measured 24 hrs post reperfusion. In kind it is functional, organism-based. More on the design: dose 6 mg/kg. The procedure, abridged: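 Male SD rats (7 weeks, 260-280 g) had 60 min transient right MCA occlusion with a nylon filament, then reperfusion. Saline or drug (1.5, 3.0, 6.0 mg/kg) was injected iv at reperfusion. Animals without neurological deficit were replaced. At 24 h brains were oven-dried at 110 °C for 24 h, and water content was taken as (wet−dry)/wet; n = 12.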

In data set [2] the test system is Rattus norvegicus. The experiment in a line: In vivo neuroprotective activity in Sprague-Dawley rat transient middle cerebral artery occlusion model assessed as reduction of infarct size at 6 mg/kg, iv measured 24 hrs post reperfusion by TTC staining assay relative to vehicle-treated control. In kind it is functional. The method in brief: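 Male Sprague-Dawley rats, 7 weeks, 260–280 g, under 10% chloral hydrate ip. Right MCA occluded 60 min by tip-burned 4-0 nylon thread via common carotid, then reperfused. Saline or drug given iv at reperfusion, ethanol as cosolvent. Killed 24 h later; six 2 mm slices in 1% TTC in PBS, 37 °C, 30 min. Infarct area traced as % of total area; n = 12.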

In data set [3] the test system is PC-12. The data set can be described thus: Neuroprotective activity in rat PC12 cells assessed as attenuation of oxygen-glucose deprivation-induced cellular damage at 10 uM by MTT assay relative to control. In kind it is functional. The method in brief:
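PC12 cells were seeded at 5×10^3/well for 24 h. OGD insult was low-glucose medium plus 5 mM sodium dithionite for 24 h, given together with 10 µM compound. MTT (5 mg/mL) was added for 4 h and absorbance read at 570 nm. Viability was expressed as % of full-medium control; n = 3.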

Data set [4] can be described thus: Cytotoxicity against rat PC12 cells assessed as cell proliferation at 10 uM by MTT assay relative to control. The settings on record: read-out: Activity. In kind it is cell-based, PC-12. The procedure, abridged: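 PC12 cells were grown in DMEM with 5% FBS, 5% horse serum and 2 mM glutamine at 37 °C, 5% CO2. They were seeded at 5×10^3 cells/well for 24 h, then exposed to 10 µM compound in full medium. Viability was read by MTT (5 mg/mL, 4 h) at 570 nm as % of control absorbance; n = 3.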

Each structure is given as a SMILES string. Active and inactive are the calls of the source. No cut-off for these calls is given here.

As to `CC1=NN(c2ccccc2)C(=O)C1`, the result in data set [1] and in data set [2] was Active.

For `Cc1ccc(S(=O)(=O)NCCOc2cc(O)cc3oc(=O)c(N4CCN(C)CC4)c(C)c23)cc1`, the Activity in data set [3] is 45.1%. Moreover, the viability at 10 µM in data set [4] came to 140%.

As to `Cc1c(N2CCN(C(=O)C(F)(F)F)CC2)c(=O)oc2cc(O)cc(O)c12`, the Activity in data set [3] amounted to 49.3%. For the same compound, the viability at 10 µM in data set [4] came to 97.4%.

As to `CCN1CCN(c2c(C)c3c(O)cc(O)cc3oc2=O)CC1`, the Activity in data set [3] stood at 46.4%. Also, in data set [4], the viability at 10 µM came to 101%.

Turning to `Cc1c(N2CCN(C)CC2)c(=O)oc2cc(O)cc(OCC3CC3)c12`, the Activity in data set [3] was found to be 37.7%. The viability at 10 µM in data set [4] was 184%.

With `Cc1c(N2CCN(C)CC2)c(=O)oc2cc(O)cc(OCCc3ccccn3)c12`, the Activity in data set [3] is 48.2%. The viability at 10 µM in data set [4] was 152%.

As for `Cc1c(N2CCN(C)CC2)c(=O)oc2cc(O)cc(OC3CCCCC3)c12`, in data set [3], the Activity is given as 36.1%. In addition, the viability at 10 µM in data set [4] was 177%.

For `Cc1c(N2CCN(C)CC2)c(=O)oc2cc(O)cc(OC3CCN(C)CC3)c12`, the Activity in data set [3] amounted to 19.9%. Also, the viability at 10 µM in data set [4] is 139%.

With `Cc1c(CCN2CCN(C)CC2)c(=O)oc2cc(O)cc(O)c12`, the Activity in data set [3] worked out at 45.9%. In addition, the viability at 10 µM in data set [4] was determined as 102%.

Consider `Cc1c(N2CCN(C)CC2)c(=O)oc2cc(O)cc(OC3CCN(C(=O)OC(C)(C)C)CC3)c12`, for which the Activity in data set [3] is given as 51.5%. Moreover, the viability at 10 µM in data set [4] was 137%.

As to `Cc1ccc(COc2cc(O)cc3oc(=O)c(N4CCN(C)CC4)c(C)c23)c(C)c1`, the Activity in data set [3] worked out at 27.3%. In data set [4], the viability at 10 µM turned out to be 51.6%.

Regarding `CCCCOc1cc(O)cc2oc(=O)c(N3CCN(C)CC3)c(C)c12`, the Activity in data set [3] turned out to be 46.2%. For the same compound, the viability at 10 µM in data set [4] was 197%.

For the compound `Cc1c(N2CCN(C(=O)Nc3ccccc3Oc3ccccc3)CC2)c(=O)oc2cc(O)cc(O)c12`, the Activity in data set [3] came out at 49.3%. Also, the viability at 10 µM in data set [4] amounted to 97.9%.

Take `Cc1c(N2CCN(C)CC2)c(=O)oc2cc(O)cc(OCCN3CCOCC3)c12`: the Activity in data set [3] came to 56.9%. Besides, the viability at 10 µM in data set [4] worked out at 108%.

On to `Cc1c(N2CCN(Cc3ccccc3)CC2)c(=O)oc2cc(O)cc(O)c12`, for which the Activity in data set [3] stood at 44.4%. Moreover, the viability at 10 µM in data set [4] was determined as 100%.

On to `COc1cc(O)c2c(C)c(N3CCN(C)CC3)c(=O)oc2c1`, for which the Activity in data set [3] was determined as 46.1%. Further, in data set [4], the viability at 10 µM worked out at 99.8%.

For `Cc1c(N2CCN(C)CC2)c(=O)oc2cc(O)cc(OCCN3CCCCC3)c12`, the Activity in data set [3] came to 24.9%. In data set [4], the viability at 10 µM is 144%.

Regarding `Cc1c(N2CCN(C)CC2)c(=O)oc2cc(N(C)C)ccc12`, in data set [3], the Activity worked out at 45.8%. In addition, the viability at 10 µM in data set [4] was determined as 97.8%.

With `Cc1c(CC(=O)N2CCN(C)CC2)c(=O)oc2cc(O)cc(O)c12`, the Activity in data set [3] is given as 46.7%. For the same compound, in data set [4], the viability at 10 µM worked out at 97.7%.

Consider `Cc1cc(O)c2c(C)c(N3CCN(C)CC3)c(=O)oc2c1`, for which the Activity in data set [3] came out at 47.3%. Besides, in data set [4], the viability at 10 µM worked out at 99.5%.

Regarding `CC(=O)N1CCN(c2c(C)c3c(O)cc(O)cc3oc2=O)CC1`, the Activity in data set [3] is given as 48.4%. Moreover, the viability at 10 µM in data set [4] was 98.1%.

Turning to `Cc1cccc(N2CCN(c3c(C)c4c(O)cc(O)cc4oc3=O)CC2)c1C`, in data set [3], the Activity came to 47.1%. Moreover, the viability at 10 µM in data set [4] was 103%.

For `Cc1c(N2CCN(c3ccc(F)cc3)CC2)c(=O)oc2cc(O)cc(O)c12`, in data set [3], the Activity came to 47%. Further, the viability at 10 µM in data set [4] came out at 103%.

On to `COc1ccccc1N1CCN(c2c(C)c3c(O)cc(O)cc3oc2=O)CC1`, for which the Activity in data set [3] is 46.8%. In addition, the viability at 10 µM in data set [4] was determined as 102%.

As for `Cc1c(N2CCN(C)CC2)c(=O)oc2cc(O)cc(OCCN3CCCC3)c12`, the Activity in data set [3] came to 48.2%. Moreover, in data set [4], the viability at 10 µM was determined as 135%.

For `COc1cc(OC)c2c(C)c(N3CCN(C)CC3)c(=O)oc2c1`, the Activity in data set [3] was determined as 49.6%. In addition, the viability at 10 µM in data set [4] is 100%.
